Test results reported in article PMC2217059 (The Journal of General Physiology, 1997).
Values joined by “and” are separate entries in the source; they are usually repeats but may differ in a detail not shown here. Equal values may be shown once. Read-outs that look alike come from different tables or passages of the source.

Tests used:
[1] = target: T1, Na,K-ATPase (Sus scrofa, UniProt P05024); assay: Equilibrium binding of 14C-ADP to membrane-bound Na,K-ATPase; design: species or system pig; conditions: for Kd: read-out: K diss for ADP-binding
How it was run: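 The enzyme was membrane-bound Na,K-ATPase from pig kidney outer medulla, SDS-extracted. It was mixed on ice with water or Na+ salt in imidazole/sucrose/EDTA (pH 7.4), then with 14C-ADP (stock 40 μM) in Tris buffer (pH 6.3). NO3− and SO4 2− series used enzyme washed into buffer titrated with HNO3 or H2SO4. Final pH was 7.65–7.82 and basal I 78 mM. Samples were centrifuged at 100,000 g for 60 min at 0–2°C; bound ADP was total minus supernatant. Kdiss came from nonlinear regression with a common Bmax per series.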

[2] = target: Na,K-ATPase; conditions: read-out: K diss, Na+-form (E1-form), I < 0.1 M, ref Nørby and Jensen, 1971, Hegyvary and Post, Jørgensen, 1975, Skou and Esmann, 1981; cited from earlier work
[3] = target: T1, Na,K-ATPase; assay: Na,K-ATPase activity; assay type: biochemical, pig
[4] = system: Na,K-ATPase mutant Lys480Glu; conditions: ref Wang and Farley, 1992; cited from earlier work
[5] = system: Na,K-ATPase Asp369 substituted with Asn or Ala; conditions: Asp369 substituted with uncharged Asn or Ala; ref Pedersen et al., 1996; cited from earlier work
[6] = I around 0.1 M, cited from earlier work
[7] = target: T1, Na,K-ATPase; conditions: cited from earlier work
[8] = target: T1, Na,K-ATPase; assay: Effect of NO3− on ADP-binding, competitive model of Fig. 4; design: species or system pig; conditions: line through (0,1); I 78–228 mM and constant I 178 mM
How it was run: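 ADP-binding affinities for pig kidney membrane Na,K-ATPase were determined by centrifugation binding at 0–2°C. Kdiss/KA was plotted against [NO3−] for the NaNO3 series (I 78–228 mM). […] A line through (0,1) was fitted, and KN for ENO3 was taken as the reciprocal slope.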

[9] = target: T1, Na,K-ATPase; assay: K+-dependent p-nitrophenylphosphatase; assay type: biochemical, pig
How it was run: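 K+-pNPPase was assayed at 37°C, pH 7.4, in 30 mM histidine/HCl with 10 pmol enzyme·ml−1, 20 mM MgCl2, K+ salts and 10 mM Na2pNPP (basal I ~90 mM). Substrate-dependence runs varied Na2pNPP at 0.05–0.4 M KCl. After 3 min, reactions were stopped with ice-cold TCA (final 5%) and p-nitrophenol was measured. Blanks were reagent blanks without enzyme. Results are the mean of two to four experiments.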

[10] = system: H+-translocating Mg-ATPases from tissues of higher plants; conditions: ref Sze, 1985, Jacoby, 1987, Blumwald et al.; cited from earlier work

## Nc1ncnc2c1ncn2[C@@H]1O[C@H](COP(=O)(O)OP(=O)(O)O)[C@@H](O)[C@H]1O [ADP]
[1]; 0–0.5 M NaCl, Na2SO4, NaNO3, 0.1 M Na-acetate, NaSCN, NaClO4
  decrease of apparent affinity for ADP with salt: up to 30 times
[1]; Exp. A2, NaCl series, [Cl−] 119 mM, I 178 mM
  Bmax of ADP-binding: 1.20 ± 0.01 µM
[1]; Exp. A3, NaCl series, [Cl−] 219 mM, I 278 mM
  Bmax of ADP-binding: 1.20 ± 0.02 µM
[1]; Exp. A4, NaCl series, [Cl−] 319 mM, I 378 mM
  Bmax of ADP-binding: 1.13 ± 0.11 µM
[1]; Exp. A5, NaCl series, [Cl−] 394 mM, I 453 mM
  Bmax of ADP-binding: 1.29 ± 0.09 µM
[1]; Exp. A6, NaCl series, [Cl−] 469 mM, I 528 mM
  Bmax of ADP-binding: 1.20 ± 0.11 µM
[1]; Exp. A7, NaCl series, [Cl−] 519 mM, I 578 mM
  Bmax of ADP-binding: 0.98 ± 0.09 µM
[1]; Exp. B1, Na2SO4 series, [SO4 2−] 6 mM, I 78 mM
  Bmax of ADP-binding: 1.70 ± 0.04 µM
[1]; Exp. B2, Na2SO4 series, [SO4 2−] 6 mM, I 78 mM
  Bmax of ADP-binding: 1.73 ± 0.02 µM
[1]; Exp. B3, Na2SO4 series, [SO4 2−] 36 mM, I 168 mM
  Bmax of ADP-binding: 1.71 ± 0.02 µM
[1]; Exp. B4, Na2SO4 series, [SO4 2−] 66 mM, I 258 mM
  Bmax of ADP-binding: 1.77 ± 0.03 µM
[1]; Exp. B5, Na2SO4 series, [SO4 2−] 96 mM, I 348 mM
  Bmax of ADP-binding: 1.72 ± 0.06 µM
[1]; Exp. B6, Na2SO4 series, [SO4 2−] 126 mM, I 438 mM
  Bmax of ADP-binding: 1.96 ± 0.10 µM
[1]; Exp. B7, Na2SO4 series, [SO4 2−] 156 mM, I 528 mM
  Bmax of ADP-binding: 1.77 ± 0.08 µM
[1]; Exp. C1, NaNO3 series, [NO3−] 19 mM, I 78 mM
  Bmax of ADP-binding: 1.80 ± 0.02 µM
[1]; Exp. C2, NaNO3 series, [NO3−] 24 mM, I 83 mM
  Bmax of ADP-binding: 1.83 ± 0.03 µM
[1]; Exp. C3, NaNO3 series, [NO3−] 49 mM, I 108 mM
  Bmax of ADP-binding: 1.80 ± 0.03 µM
[1]; Exp. C4, NaNO3 series, [NO3−] 79 mM, I 138 mM
  Bmax of ADP-binding: 1.84 ± 0.04 µM
[1]; Exp. C5, NaNO3 series, [NO3−] 79 mM, I 138 mM
  Bmax of ADP-binding: 1.84 ± 0.01 µM
[1]; Exp. C6, NaNO3 series, [NO3−] 109 mM, I 168 mM
  Bmax of ADP-binding: 1.78 ± 0.06 µM
[1]; Exp. C7, NaNO3 series, [NO3−] 139 mM, I 198 mM
  Bmax of ADP-binding: 1.80 ± 0.06 µM
[1]; Exp. C8, NaNO3 series, [NO3−] 169 mM, I 228 mM
  Bmax of ADP-binding: 1.82 ± 0.08 µM
[1]; 19 mM Cl− + 100 mM Na+ salt of ClO4−, I 178 mM
  Kd: 38.6 ± 0.7 µM
[1]; 19 mM Cl− + 100 mM Na+ salt of NO3−, I 178 mM
  Kd: 3.24 ± 0.05 µM
[1]; 19 mM Cl− + 100 mM Na+ salt of SCN−, I 178 mM
  Kd: 18.3 ± 0.2 µM
[1]; 19 mM Cl− + 100 mM Na-acetate, I 178 mM
  Kd: 0.635 ± 0.004 µM
[1]; 19 mM Cl− + 100 mM NaCl (Cl−), I 178 mM
  Kd: 0.64 ± 0.007 µM
[2]
  Kd: < 1 µM

## Nc1ncnc2c1ncn2[C@@H]1O[C@H](COP(=O)(O)OP(=O)(O)OP(=O)(O)O)[C@@H](O)[C@H]1O [ATP]
[3]; 20 mM KCl, [Mgtot] = [ATP] + 1 mM, 0.16–0.75 M NaCl, 37°C, pH 7.4
  change of K m for ATP with increasing I: slight decrease
[4]
  reduction of affinity for ATP: ~10 fold
[5]
  increase in affinity for ATP at the high-affinity site: 20–30 fold

## O=C(O)CN(CCN(CC(=O)O)CC(=O)O)CC(=O)O [H2EDTA^2−]
[6]; ref Kortüm et al., 1961
  pKa: 6.5

## [K+] [K^+]
[7]; K+-pNPPase model with Na+/K+ competition, ref Beaugé et al., 1984
  K 0.5 for K+, chosen for the model: 2 mM

## O=[N+]([O-])O [NO3 ^−]
[8]
  slope of K diss/K A versus [NO3−]: 0.0309 ± 0.0006 mM⁻¹ and 0.031 mM⁻¹
[9]; KNO3 compared with KCl, 10 mM Na2pNPP, also 25 mM pNPP
  specific anion effect on K+-pNPPase activity: does not have any special effect
[10]
  K 0.5 of inhibition: 10 to 50 mM

## O=S(=O)([O-])[O-].[Na+].[Na+] [Na2SO4]
[3]; activity plotted versus I, 20 mM KCl, 3 mM ATP, 4 mM MgCl2
  inhibitory effect on Na,K-ATPase activity, less than that of NaCl: 10–30%

## CC(=O)[O-].[Na+] [Na-acetate]
[3]; up to 800 mM, not shown
  effect on Na,K-ATPase activity compared with NaCl: the same results as with NaCl

## NC(CO)(CO)CO [TrisH^+]
[6]; ref Perrin, 1965
  pKa: 8.8

## c1c[nH]cn1 [imidazoleH^+]
[6]; ref Perrin, 1965
  pKa: 7.5

## O=[N+]([O-])c1ccc(OP(=O)(O)O)cc1 [pNPP, p-nitrophenylphosphate]
[9]; 0.125 M ClO4−
  K 0.5 for pNPP: ~5.5 mM
[9]; 0.125 M Cl−
  K 0.5 for pNPP: about 4.5 mM
[9]; highest values reached with increasing [KCl] (0.05–0.6 M KCl), 37°C, pH 7.4
  K m for pNPP: 10–12 mM
[7]; low ionic strength, ref Skou, 1974, Campos et al., 1988, Fig. 9 in this paper
  K m for pNPP: 2–3 mM
